# ChEMBL document CHEMBL1134630, “Synthesis, DNA cross-linking activity, and cytotoxicity of dimeric mitomycins” (J Med Chem, 2001)
# Columns and labels:
# U-87 MG [1] = assay: in vitro inhibition of tumor cell growth in cultured U87MG human tumor cell line; assay type: functional, cell-based, U-87MG ATCC
# Summary of the method: (§1)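 Human tumour cell lines grown in RPMI-1640 with 25 mM HEPES, 2% NaHCO3, 10% fetal bovine serum and 100 μg/mL kanamycin at 37 °C under 5% CO2. Cells had 3 days of continuous compound exposure in 96-well plates. Fixed with 10% TCA and stained with 0.4% sulforhodamine B; dye dissolved in 20 mM Tris pH 8.0 and read at 562 nm. Treatments run in duplicate. IC50 interpolated from fitted dose-response curves.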
# MCF7 = assay: in vitro inhibition of tumor cell growth in cultured MCF-7 human tumor cell line; assay type: functional, cell-based; summary of the method: as §1
# [2] = Mean IC50 for all seven tumor cell lines was determined; assay type: functional; summary of the method: as §1
# HepG2 = assay: in vitro inhibition of tumor cell growth in cultured HepG2 human tumor cell line; assay type: functional, cell-based; summary of the method: as §1
# A549 [3] = assay: in vitro inhibition of tumor cell growth in cultured A549 human tumor cell line; assay type: functional, cell-based; summary of the method: as §1
# HCT-8 = assay: in vitro inhibition of tumor cell growth in cultured HCT-8 human tumor cell line; assay type: functional, cell-based; summary of the method: as §1
# KB [4] = assay: in vitro inhibition of tumor cell growth in cultured KB human tumor cell line; assay type: functional, cell-based; summary of the method: as §1
# PC-3 = assay: in vitro inhibition of tumor cell growth in cultured PC-3 human tumor cell line; assay type: functional, cell-based; summary of the method: as §1
# A549 [5] = assay: in vitro anticancer activity against cultured A549 human tumor(lung) cell line; assay type: functional, cell-based; summary of the method: as §1
# U-87 MG [6] = assay: in vitro anticancer activity against cultured U87MG (glioblastoma) human tumor cell line; assay type: functional, cell-based, U-87MG ATCC; summary of the method: as §1
# KB [7] = assay: in vitro anticancer activity against cultured KB(epidermoid) human tumor cell line; assay type: functional, cell-based; summary of the method: as §1
Compound,IC50 (U-87 MG [1]) [mg/L],IC50 (MCF7) [mg/L],Mean IC50 [2] [mg/L],IC50 (HepG2) [mg/L],IC50 (A549 [3]) [mg/L],IC50 (HCT-8) [mg/L],IC50 (KB [4]) [mg/L],IC50 (PC-3) [mg/L],IC50 (A549 [5]) [mg/L],IC50 (U-87 MG [6]) [mg/L],IC50 (KB [7]) [mg/L]
CO[C@@]12[C@H](COC(N)=O)C3=C(C(=O)C(C)=C(Nc4ccccc4)C3=O)N1C[C@@H]1N[C@@H]12,0.26,0.06,0.09,0.05,0.02,0.004,0.13,0.11,–,–,–
CO[C@@]12[C@H](COC(N)=O)C3=C(C(=O)C(C)=C(NCCOCCNC4=C(C)C(=O)C5=C(C4=O)[C@@H](COC(N)=O)[C@@]4(OC)[C@H]6NC6CN54)C3=O)N1CC1N[C@@H]12 (stereo partly specified),–,–,–,–,–,–,–,–,> 10,> 10,–
CO[C@@]12[C@H](COC(N)=O)C3=C(C(=O)C(C)=C(N)C3=O)N1C[C@H]1[C@@H]2N1C(=O)CCCC(=O)N1[C@H]2[C@@H]1CN1C3=C(C(=O)C(N)=C(C)C3=O)[C@@H](COC(N)=O)[C@@]21OC,–,–,–,–,–,–,–,–,0.67,> 1,> 1
CO[C@@]12[C@H](COC(N)=O)C3=C(C(=O)C(C)=C(N)C3=O)N1C[C@H]1[C@@H]2N1C(=O)CCCCCC(=O)N1[C@H]2[C@@H]1CN1C3=C(C(=O)C(N)=C(C)C3=O)[C@@H](COC(N)=O)[C@@]21OC,–,–,–,–,–,–,–,–,0.68,> 1,> 1
CO[C@@]12[C@H](COC(N)=O)C3=C(C(=O)C(C)=C(Nc4ccc(Oc5ccc(NC6=C(C)C(=O)C7=C(C6=O)[C@@H](COC(N)=O)[C@@]6(OC)[C@H]8NC8CN76)cc5)cc4)C3=O)N1CC1N[C@@H]12 (stereo partly specified),–,0.14,0.11,0.05,–,0.06,–,0.08,0.062,0.32,0.064
CO[C@@]12[C@H](COC(N)=O)C3=C(C(=O)C(C)=C(NCCCOCCCNC4=C(C)C(=O)C5=C(C4=O)[C@@H](COC(N)=O)[C@@]4(OC)[C@H]6NC6CN54)C3=O)N1CC1N[C@@H]12 (stereo partly specified),–,–,–,–,–,–,–,–,> 10,> 1,> 1
CO[C@@]12[C@H](COC(N)=O)C3=C(C(=O)C(C)=C(N)C3=O)N1C[C@H]1[C@@H]2N1C(=O)CCC(=O)N1[C@@H]2CN3C4=C(C(=O)C(N)=C(C)C4=O)[C@H](COC(N)=O)[C@]3(OC)[C@@H]21,–,–,–,–,–,–,–,–,0.67,> 1,> 1
CO[C@@]12[C@H](COC(N)=O)C3=C(C(=O)C(C)=C(Nc4ccc(CCc5ccc(NC6=C(C)C(=O)C7=C(C6=O)[C@@H](COC(N)=O)[C@@]6(OC)[C@H]8NC8CN76)cc5)cc4)C3=O)N1CC1N[C@@H]12 (stereo partly specified),–,0.21,0.2,0.16,–,0.11,–,0.2,0.095,0.51,0.215
CO[C@@]12[C@H](COC(N)=O)C3=C(C(=O)C(C)=C(N)C3=O)N1C[C@H]1[C@@H]2N1C(=O)CCCCC(=O)N1[C@@H]2CN3C4=C(C(=O)C(N)=C(C)C4=O)[C@H](COC(N)=O)[C@]3(OC)[C@@H]21,–,–,–,–,–,–,–,–,0.76,> 1,> 1
CO[C@@]12[C@H](COC(N)=O)C3=C(C(=O)C(C)=C(NCCNCCNC4=C(C)C(=O)C5=C(C4=O)[C@@H](COC(N)=O)[C@@]4(OC)[C@H]6NC6CN54)C3=O)N1CC1N[C@@H]12 (stereo partly specified),–,–,–,–,–,–,–,–,> 1,> 1,0.98
CO[C@@]12[C@H](COC(N)=O)C3=C(C(=O)C(C)=C(NCCCNCCCNC4=C(C)C(=O)C5=C(C4=O)[C@@H](COC(N)=O)[C@@]4(OC)[C@H]6NC6CN54)C3=O)N1CC1N[C@@H]12 (stereo partly specified),–,–,–,–,–,–,–,–,> 1,> 1,> 1
CO[C@@]12[C@H](COC(N)=O)C3=C(C(=O)C(C)=C(N)C3=O)N1C[C@@H]1N[C@@H]12 [MITOMYCIN],–,0.45,0.63,0.36,–,0.15,–,1.55,0.08,0.97,0.1
CO[C@@]12[C@H](COC(N)=O)C3=C(C(=O)C(C)=C(NCc4ccc(CNC5=C(C)C(=O)C6=C(C5=O)[C@@H](COC(N)=O)[C@@]5(OC)[C@H]7NC7CN65)cc4)C3=O)N1CC1N[C@@H]12 (stereo partly specified),–,–,–,–,–,–,–,–,> 1,> 1,> 1
COC1=C(C)C(=O)C2=C(C1=O)[C@@H](COC(N)=O)[C@@]1(OC)[C@H]3N[C@H]3CN21 [MITOMYCIN A],–,0.045,0.014,0.008,–,0.006,–,0.02,0.006,0.009,0.008
